From PubChem BioAssay AID652205 (Vanderbilt Specialized Chemistry Center, 2013)
Activity calls are given as the source filed them. The rule behind the calls is not given here.

Target: Metabotropic glutamate receptor 6 (Homo sapiens) (UniProt O15303)
Assay: human mGlu6 allosteric modulation, selectivity assay for mGlu5 silent allosteric modulator project, cell-based, HEK293A, Galpha15, calcium mobilization (AID 652205)
Conditions: HEK293A hmGlu6+Galpha15, Fluo4 calcium mobilization, glutamate CRC; at 10 µM
Outline: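 Buffer or medium – HBSS with 2.5 mM probenecid and 20 mM HEPES, pH 7.4 · Test system – human mGlu6 plus Galpha15 in HEK293 cells · Dosing – single test compound dose of 10 µM, 1% DMSO · Times – dye loading 60 min, 37 °C, compound at 20 s · Technique – Fluo-4 calcium mobilization fluorescence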

Metabotropic glutamate receptor 6 (Homo sapiens), sequence (O15303 whole entry, looked up): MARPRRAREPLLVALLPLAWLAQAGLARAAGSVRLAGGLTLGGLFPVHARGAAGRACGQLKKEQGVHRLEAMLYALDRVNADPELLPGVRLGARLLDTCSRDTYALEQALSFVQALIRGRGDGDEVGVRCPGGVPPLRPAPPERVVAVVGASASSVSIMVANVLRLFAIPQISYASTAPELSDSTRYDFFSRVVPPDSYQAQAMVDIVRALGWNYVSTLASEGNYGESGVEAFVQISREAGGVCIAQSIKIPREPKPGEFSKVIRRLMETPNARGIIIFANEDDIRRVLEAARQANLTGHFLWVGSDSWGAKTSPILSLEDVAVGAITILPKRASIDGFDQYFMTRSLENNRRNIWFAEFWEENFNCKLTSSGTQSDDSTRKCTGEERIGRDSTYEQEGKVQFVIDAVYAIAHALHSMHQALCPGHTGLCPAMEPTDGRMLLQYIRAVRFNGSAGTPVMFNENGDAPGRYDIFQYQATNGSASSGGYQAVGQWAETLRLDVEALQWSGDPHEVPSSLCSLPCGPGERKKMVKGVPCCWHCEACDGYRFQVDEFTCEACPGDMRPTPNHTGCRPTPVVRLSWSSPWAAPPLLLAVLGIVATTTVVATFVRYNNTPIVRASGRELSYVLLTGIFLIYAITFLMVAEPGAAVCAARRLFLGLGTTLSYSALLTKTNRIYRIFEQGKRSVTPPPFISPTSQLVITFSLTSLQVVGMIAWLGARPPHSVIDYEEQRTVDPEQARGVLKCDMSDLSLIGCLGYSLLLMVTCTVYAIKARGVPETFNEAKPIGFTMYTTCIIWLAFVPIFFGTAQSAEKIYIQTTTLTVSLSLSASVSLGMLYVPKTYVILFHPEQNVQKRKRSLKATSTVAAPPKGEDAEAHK

glutamate EC50 fold shift: 0.859 (inactive)
Compound: O=C(c1ccc(C#Cc2cccc(F)c2)cn1)N1CC2CC2C1 (stereo unspecified)
